An excerpt weighted towards active compounds, which were near 1.2% of everything screened.
TDP2 inh: blocks human TDP2 phosphodiesterase activity | 370,000 compounds, 0.34% hits | recombinant TDP2, T5PNP hydrolysis, p-nitrophenol absorbance 415 nm | O95551 | inhibition, % at 12.8 µM;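 active = inhibition above the mean of all tested compounds plus 3 SD, set per campaign, cut at about 25% in these data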
Target sequence (O95551 whole entry, looked up): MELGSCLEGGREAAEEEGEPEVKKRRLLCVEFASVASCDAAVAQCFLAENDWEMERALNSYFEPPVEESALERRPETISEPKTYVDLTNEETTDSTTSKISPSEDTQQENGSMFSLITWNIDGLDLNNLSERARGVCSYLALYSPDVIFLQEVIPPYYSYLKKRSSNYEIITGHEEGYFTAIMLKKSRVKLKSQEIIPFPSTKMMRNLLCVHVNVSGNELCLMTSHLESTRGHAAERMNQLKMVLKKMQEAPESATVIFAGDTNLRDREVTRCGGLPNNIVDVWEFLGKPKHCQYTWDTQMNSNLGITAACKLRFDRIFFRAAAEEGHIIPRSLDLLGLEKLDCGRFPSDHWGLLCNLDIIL
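Assay system: Recombinant human TDP2 | Quantity: 120 nM TDP2 per well | Incubation: 2 h at 37 °C | Signal: Epi absorbance | Evaluation: Percent inhibition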
NSD2 inh: NSD2 (human) methyltransferase inhibition | O96028 | NSD2 peptide methylation, AlphaScreen, 120 min | inhibition, % at 12.5 µM | 310,000 compounds, 0.54% hits; in the data active = inhibition above about 50%
SUMO HTRF inh: blocks human SUMOylation mediated by UBC9. P63279. 290,000 compounds, 0.36% hits. HTRF SUMOylation assay, SAE1/SAE2 + UBC9, in vitro. inhibition, % at 35 µM; in the data active = inhibition above about 50%, passing the limit was not always enough
Target sequence (P63279 whole entry, looked up): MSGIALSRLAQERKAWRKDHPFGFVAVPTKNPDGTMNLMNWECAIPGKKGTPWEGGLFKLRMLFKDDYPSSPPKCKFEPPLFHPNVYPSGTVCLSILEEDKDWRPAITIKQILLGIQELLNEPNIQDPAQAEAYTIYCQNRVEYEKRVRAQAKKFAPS
Fh CTSL1 inh: blocks F. hepatica cathepsin L1 in PFM18AAP counter-screen. recombinant F. hepatica cathepsin L1, Z-Leu-Arg-MCA fluorescence. inhibition, % at 5.96 µM. 300,000 compounds, 0.49% hits;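 active = inhibition above the mean of all tested compounds plus 3 SD, set per screening campaign, cut at about 17% in these data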
Hits are given with their value.

O=C(NCc1cccs1)c1ccc(CS(=O)Cc2ccc(Cl)cc2)o1 (configuration not stated) was read as TDP2 inh inactive and NSD2 inh inactive.
For c1ccc(Cc2nnc3sc(C4COc5ccccc5O4)nn23)cc1 (configuration not stated) the results were TDP2 inh inactive, SUMO HTRF inh inactive and Fh CTSL1 inh 18.
`CCCC(C(=O)NCc1ccco1)N(CC1CCCO1)C(=O)CNS(=O)(=O)c1ccc(F)cc1` (configuration not stated) gave TDP2 inh inactive, NSD2 inh inactive, SUMO HTRF inh inactive and Fh CTSL1 inh inactive.
O=C1C2CC=C(Cl)CC2C(=O)N1CCc1ccccc1 (configuration not stated) was read as TDP2 inh inactive, NSD2 inh inactive, SUMO HTRF inh inactive and Fh CTSL1 inh 44.
`CN(C(=O)COC(=O)COc1ccccc1Cc1ccccc1)c1ccccc1` gave TDP2 inh inactive, NSD2 inh inactive and Fh CTSL1 inh 18.
Screening Cc1ccc(N2C(=O)C(Cl)=C(N3CCN(C)CC3)C2=O)c(C)c1 returned TDP2 inh inactive, NSD2 inh inactive, SUMO HTRF inh inactive and Fh CTSL1 inh 26.6.
Screening Cc1ccc(-n2nc3ccc(N)cc3n2)c(C)c1 returned TDP2 inh inactive, NSD2 inh inactive, SUMO HTRF inh 50 and Fh CTSL1 inh inactive.
CN1C(=O)c2cccc3c(S(=O)(=O)NCCc4ccccc4)ccc1c23 was read as TDP2 inh inactive, NSD2 inh inactive, SUMO HTRF inh 56 and Fh CTSL1 inh inactive.
COc1ccccc1CNC(=O)COC(=O)COc1ccccc1Cc1ccccc1 was read as TDP2 inh inactive, NSD2 inh inactive and Fh CTSL1 inh 17.
`Cc1nn(-c2ccccc2)c2c1C(c1ccc(F)cc1F)C(C#N)=C(N)O2` (configuration not stated) gave TDP2 inh 62, NSD2 inh inactive, SUMO HTRF inh inactive and Fh CTSL1 inh inactive.
NCCc1nnc(SCC(=O)Nc2ccc(Br)cc2)o1 was read as TDP2 inh inactive, NSD2 inh inactive, SUMO HTRF inh inactive and Fh CTSL1 inh inactive.
Screening Cc1ccc(C)c(NC(=O)CSc2nnc([C@@H](N)Cc3ccccc3)o2)c1 returned TDP2 inh inactive, NSD2 inh inactive, SUMO HTRF inh inactive and Fh CTSL1 inh 18.
For O=C(CN(Cc1ccccc1)C(=O)CCl)c1cccc(Br)c1 the results were TDP2 inh inactive and Fh CTSL1 inh 74.6.
Screening COC(=O)C[C@H]1c2cc(C(F)(F)F)ccc2S(=O)(=O)N1c1ccc(N(C)C)cc1 returned TDP2 inh inactive and Fh CTSL1 inh inactive.
`N#CC1=C(S)N(c2ccccc2)C(c2ccc(-c3ccc(Cl)c(Cl)c3)o2)NC1=O` (configuration not stated) gave TDP2 inh 26, SUMO HTRF inh inactive and Fh CTSL1 inh inactive.
O=C(CC1C(=O)N(c2ccccc2)C(=S)N1c1ccccc1)c1ccccc1 (configuration not stated) was read as TDP2 inh inactive, NSD2 inh inactive, SUMO HTRF inh inactive and Fh CTSL1 inh inactive.
Screening COCCNC(=O)c1c(N)n(CCCn2ccnc2)c2nc3ccccc3nc12 returned TDP2 inh inactive, SUMO HTRF inh 87 and Fh CTSL1 inh inactive.
For O=C1C(Cl)=C(N2CCCCCC2)C(=O)N1c1ccccc1 the results were TDP2 inh inactive, NSD2 inh inactive, SUMO HTRF inh inactive and Fh CTSL1 inh 18.8.
Screening O=C(C[n+]1cccc(/C=N/O)c1)NC(=O)Nc1ccccc1 returned TDP2 inh inactive and NSD2 inh inactive.
O=[N+]([O-])c1ccc2c(c1)N([O-])C1(CCCCC1)[N+]2=O was read as TDP2 inh inactive, NSD2 inh 84 and SUMO HTRF inh 54.
Screening CCN(CC)C(=O)COc1c(-c2ccco2)oc2ccccc2c1=O returned TDP2 inh inactive, NSD2 inh inactive, SUMO HTRF inh inactive and Fh CTSL1 inh inactive.
O=C1N(c2ccc(Cl)c(Cl)c2)CN(Cc2ccccc2)CN1n1cnnc1 was read as TDP2 inh inactive, NSD2 inh inactive, SUMO HTRF inh 61 and Fh CTSL1 inh inactive.
`CCOC(=O)CNc1nc(C#N)nc(N2CCOCC2)n1` gave TDP2 inh inactive, NSD2 inh inactive, SUMO HTRF inh inactive and Fh CTSL1 inh 22.8.
CCn1cc(C(=O)N[C@H](C(=O)NC(C)(C)CO)C(C)C)c(=O)c2cc3c(cc21)OCO3 was read as TDP2 inh 25, NSD2 inh inactive, SUMO HTRF inh inactive and Fh CTSL1 inh inactive.
Screening CC(=O)c1ccc(S(=O)(=O)N(C)CCCC(=O)NCc2ccc3c(c2)OCO3)cc1 returned TDP2 inh inactive and NSD2 inh inactive.
`CN(CCc1ccccc1)C(=O)c1ccc(NC(=O)Cc2ccc(NC(=O)C3CCN(C(=O)c4ccccc4)CC3)cc2)cc1` gave TDP2 inh inactive.
Screening Cc1cccc(N2C(=O)C(Cl)=C(N3CCOCC3)C2=O)c1 returned TDP2 inh inactive, NSD2 inh inactive, SUMO HTRF inh inactive and Fh CTSL1 inh 28.
O=C(O)C1Nc2ccc(OC(F)(F)F)cc2C2C=CCC12 (configuration not stated) was read as Fh CTSL1 inh inactive.
`COc1ccc(C(C)NC(=O)C2CCN(CCOc3ccc(Cl)cc3Cl)CC2)cc1OC` (configuration not stated) gave NSD2 inh inactive.
For Cc1ccc2occ(C(c3nnnn3Cc3ccccc3)N3CCOCC3)c(=O)c2c1 (configuration not stated) the results were TDP2 inh inactive, NSD2 inh 67, SUMO HTRF inh inactive and Fh CTSL1 inh inactive.
`O=C(N/N=C/c1ccc([N+](=O)[O-])o1)c1cc(-c2ccc(-c3ccccc3)cc2)nc2ccccc12` gave TDP2 inh inactive, SUMO HTRF inh 61.5 and Fh CTSL1 inh inactive.
Screening Cc1c(N=c2c(=O)c3ccccc3c2=O)c(=O)n(-c2ccccc2)n1C returned Fh CTSL1 inh 56.
For CCOC(=O)N1CCN(C(=O)C[C@H]2C[C@@]3(C(=O)OC)C(=C[C@H](C(C)(C)C)O[C@@H]3C)N(Cc3ccco3)C2=O)CC1 the results were TDP2 inh inactive.
For Cc1cc(C)n(C)c(=O)c1C#N the results were TDP2 inh inactive, NSD2 inh inactive, SUMO HTRF inh inactive and Fh CTSL1 inh inactive.
Screening O=C(CSc1nccn1-c1ccccc1)NCc1ccc(F)cc1 returned TDP2 inh inactive, NSD2 inh inactive, SUMO HTRF inh inactive and Fh CTSL1 inh inactive.
`CCOC(=O)[C@]12CCCC=C1N(CCC1=CCCCC1)C(=O)[C@H](CC(=O)NCc1ccccc1)C2` gave TDP2 inh inactive.
For COCCn1c(N)c(C(=O)NCC2CCCO2)c2nc3ccccc3nc21 (configuration not stated) the results were TDP2 inh inactive, NSD2 inh inactive, SUMO HTRF inh 91 and Fh CTSL1 inh inactive.
COC(=O)c1ccc(CSc2ncnc3c2sc2nc(N4CCOCC4)c4c(c23)CCCC4)o1 was read as TDP2 inh inactive, NSD2 inh inactive and Fh CTSL1 inh inactive.
`CC(C)OCCCNC1=C(Cl)C(=O)c2ccccc2C1=O` gave TDP2 inh inactive, NSD2 inh inactive, SUMO HTRF inh inactive and Fh CTSL1 inh inactive.
`COC(=O)[C@]12C[C@H](CC(=O)NCCCN3CCCC3=O)C(=O)N(Cc3ccc4c(c3)OCO4)C1=C[C@H](COCc1ccccc1)O[C@@H]2C` gave TDP2 inh inactive.
Screening Nc1ccccc1Sc1ccccc1[N+](=O)[O-] returned TDP2 inh inactive, NSD2 inh inactive, SUMO HTRF inh inactive and Fh CTSL1 inh inactive.

High-throughput results (PubChem)
